Shown are actives, neighbours in structure and some others; about 3.7% of the full set was active somewhere.
MPTP block: mitochondrial permeability transition pore inhibitors, primary screen, biochemical, isolated mouse mitochondria, absorbance; Ca2+ swelling absorbance, 30 min; inhibition, % at 10 µM; actives 1.4% (n = 360,000); AID 602449, 2012;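 active = inhibition of 50% or more, scaled per plate between neutral and stimulator controls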
proCasp3 act: activators of human procaspase-3 D3A mutant, primary screen, biochemical, absorbance, PC-3 D3A mutant, single concentration; Caspase-3 (Homo sapiens), P42574; activation, % at 8.5 µM; recombinant procaspase-3 D3A, Ac-DEVD-pNA absorbance 405 nm; actives 0.11% (n = 330,000);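 active = activation above the mean of all tested compounds plus 3 SD, cut at about 21% in these data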
Target sequence (P42574 whole entry D9A/D28A/D175A): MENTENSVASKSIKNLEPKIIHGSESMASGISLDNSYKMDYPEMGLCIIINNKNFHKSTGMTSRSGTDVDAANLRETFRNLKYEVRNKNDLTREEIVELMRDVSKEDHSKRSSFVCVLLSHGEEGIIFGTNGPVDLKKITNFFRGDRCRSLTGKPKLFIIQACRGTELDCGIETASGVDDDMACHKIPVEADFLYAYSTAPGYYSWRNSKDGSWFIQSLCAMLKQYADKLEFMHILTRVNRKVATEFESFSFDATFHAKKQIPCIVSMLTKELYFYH
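Evaluation: percent activation relative to control range; Material: Procaspase-3 D3A mutant, all three cleavage aspartates alanine; Compound: single dose, 8.5 µM nominal compound, 0.8% DMSO; Replication: one well per compound; Signal: absorbance at 405 nm, 0 and 120 min; Schedule: 1 h preincubation plus 2 h reaction at 25 °C.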
aDG glyco up: activators of alpha-DG glycosylation, primary screen, uHTS, Pro5-aDG cells, AlphaScreen; alpha-DG glycosylation AlphaScreen (IIH6); 0% Pro5, 100% B10-LARGE cell signal; activation, % at 10 µM; actives 0.22% (n = 360,000); AID 624168, 2012;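 active = activation of at least 8% versus controls, or a plate z-score of at least 8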;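 also: Pro5 are CHO cells carrying HIG-tagged alpha-DG that lacks glycosylation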
NR3A LBD binder: binders of NR3A ligand-binding domain, primary screen, biophysical, differential scanning fluorimetry, uHTS. NR3A LBD differential scanning fluorimetry, Tm shift; 0% = protein alone, 100% = glycine-bound protein. Tm shift relative to glycine control, % at 25 µM. Glutamate receptor ionotropic, NMDA 3A (GRIN3A) ligand-binding domain. actives 2.5% (n = 340,000). AID 1259313, 2017;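 active = melting temperature shift of at least 10% of the positive control shift, at one fixed dose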
proCasp7 act: procaspase-7 activators, primary screen, counter-screen for procaspase-3 activator project, biochemical, absorbance, HTS, human. Caspase-7 (Homo sapiens), P55210. recombinant procaspase-7, Ac-DEVD-pNA absorbance 405 nm; D23A/D198A/D206A triple mutant, cannot self-cleave; scale: DMSO 0, 5 µM enzyme 100. activation, % at 8.5 µM. actives 0.093% (n = 330,000). AID 463210, 2010;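 active = percent activation above the screen-wide mean plus 3 SD, cut at about 25% in these data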
Target sequence (P55210 whole entry D23A/D198A/D206A): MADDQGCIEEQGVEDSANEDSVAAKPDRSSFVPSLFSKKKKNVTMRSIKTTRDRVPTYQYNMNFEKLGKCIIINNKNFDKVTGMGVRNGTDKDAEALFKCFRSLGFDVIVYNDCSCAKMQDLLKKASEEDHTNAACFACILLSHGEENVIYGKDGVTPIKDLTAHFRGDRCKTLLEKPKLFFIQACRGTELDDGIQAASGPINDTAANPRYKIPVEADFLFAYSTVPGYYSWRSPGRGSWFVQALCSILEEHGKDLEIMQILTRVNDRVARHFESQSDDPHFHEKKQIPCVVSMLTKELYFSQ
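Test system: Procaspase-7 triple mutant (PC-7 D3A). Also added: Ac-DEVD-pNA substrate, 400 µM as added. Schedule: 1 h enzyme–compound preincubation and 2 h substrate reaction, both 25 °C. Signal: p-Nitroaniline absorbance at 405 nm, read at 0 and 120 min. Control set: low DMSO alone, high DMSO plus 5 µM PC-7.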
Rh123 counter: fluorescence retest of MPTP screen hits in isolated mitochondria, single concentration. shares compounds with MPTP block. membrane potential, Rhodamine 123 fluorescence. inhibition, % at 10 µM. actives 78% (n = 5,000); in the data active = inhibition above about 22%
MPTP abs DR: mitochondrial permeability transition pore inhibitors, dose response, biochemical, absorbance, uHTS hits. IC50, µM. shares compounds with MPTP block. actives 58% (n = 780). isolated mitochondria swelling. AID 651561, 2012; in the data active = IC50 below about 20 µM
MPTP counter DR: fluorescent counter-screen in isolated mitochondria, dose response, counter-screen for MPTP inhibitor project, biochemical, fluorescence, uHTS hits; shares compounds with MPTP block; isolated mitochondria counterscreen, fluorescence read-out; IC50, µM; actives 49% (n = 780); in the data active = IC50 below about 80 µM
Each line names hits and unclear results; the compound was inactive in the other large screens (follow-up assays come after a bar, where shown).

CCOC(=O)c1ccc(NC(=O)Nc2ccc3c4c(cccc24)C(=O)N3CC)cc1	MPTP block 95, NR3A LBD binder 17 | Rh123 counter 33
COc1ccc(-c2ccc3c(c2)S(=O)(=O)c2cccc(C(=O)NC4CC4)c2C3=O)cc1OC	none
Cc1ccc(NC(=O)C2(C)CCN2C(=O)Cc2cc(F)ccc2F)cc1 (configuration not stated)	none (no result: proCasp3 act, NR3A LBD binder, proCasp7 act)
Cc1ccc(S(=O)(=O)Nc2cc(C(C)C)c(O)cc2C)cc1	none
CC(C)[C@@H]1CC[C@@H](C)C[C@H]1OC(=O)C[n+]1cc(-c2ccc(Cl)cc2)n2c1CCCCC2	MPTP block 64 | Rh123 counter 86
CCCCC(=O)NC(=S)NNC(=O)c1ccc(Cl)cc1Cl	MPTP block 51.0 (no result: proCasp3 act, proCasp7 act) | Rh123 counter inactive | MPTP abs DR 15.1 | MPTP counter DR inactive
Cc1ccc(S(=O)(=O)Nc2cccc(C(=O)NCC(c3ccco3)N3CCCC3)c2)cc1F (configuration not stated)	none (no result: NR3A LBD binder)
O=C(/C=C/c1ccc(Cl)cc1)Nc1ccc(N2CCOCC2)cc1	none
O=C(COC(=O)c1ccccc1)Nc1ncc([N+](=O)[O-])s1	none
COc1ccc(-c2nc3ccc([N+](=O)[O-])cc3[nH]2)cc1	MPTP block 58, NR3A LBD binder 29 | Rh123 counter 53
CCOc1ccc(-c2c(C(=O)N/N=C/c3ccc(O)cc3)nnn2-c2nonc2N)cc1	none
NS(=O)(=O)c1ccc(N/N=C/c2ccccc2C(=O)O)c([N+](=O)[O-])c1	none
CC(=O)c1ccc(NC(=O)Nc2ccc3c(c2)N(C)C(=O)CS3)cc1	MPTP block 96, NR3A LBD binder 19 | Rh123 counter 77
O=C(COC(=O)c1ccc(O)cc1O)N=c1sccn1Cc1ccccc1Cl	none
Cn1c(N)c(C#N)c(-c2ccccc2)c(C#N)c1=O	none (no result: proCasp3 act, NR3A LBD binder, proCasp7 act)
CCN(CC)S(=O)(=O)c1ccc(SCC(=O)c2c(N)n(C3CC3)c(=O)[nH]c2=O)nc1	none (no result: proCasp3 act, NR3A LBD binder, proCasp7 act)
CN(C)S(=O)(=O)c1cccc(-c2nn(-c3ccccc3)cc2/C=C2\SC(=S)NC2=O)c1	MPTP block 97.4, NR3A LBD binder 11.2 | Rh123 counter 45.3
COc1ccc(C(=O)N2CCN(c3ccc([N+](=O)[O-])c(NCCc4ccc(OC)c(OC)c4)c3)CC2)cc1	MPTP block 85 | Rh123 counter inactive | MPTP abs DR 6 | MPTP counter DR <2.5
CN1CCN(C2=Cc3ccccc3Sc3cc(F)ccc32)CC1	MPTP block 98 | Rh123 counter inactive
S=C(NCC1CCCO1)Nc1ccc(Cl)c(Cl)c1 (configuration not stated)	MPTP block 60 | Rh123 counter 87
N#C/C(=C(/O)COc1ccccc1)c1nc2ccccc2s1	MPTP block 84 | Rh123 counter 81
CN(CC(=O)Nc1ccc(Cl)c(C(F)(F)F)c1)C(=O)COC(=O)C1CC2CCCC(C1)C2=O (configuration not stated)	none
O=C(Nc1ccc2ccccc2c1)C(c1ccccc1)C1CCCC1 (configuration not stated)	MPTP block 78.9 | Rh123 counter 62.4
CCCCn1c(N)c(N(CCOC)C(=O)c2c(C)noc2C)c(=O)[nH]c1=O	none
COc1cc(CC(=O)N2c3ccccc3N=C(c3ccccc3)C2C(=O)NCc2ccccc2)cc(OC)c1 (configuration not stated)	none (no result: proCasp3 act, NR3A LBD binder, proCasp7 act)
Cc1cc(C)cc(NC(=O)Nc2ccc(-n3ccc(C(F)(F)F)n3)cc2)c1	MPTP block 87.2, NR3A LBD binder 17.1 | Rh123 counter 82.5
c1ccc2oc(NC3=NCN(C4CCCCC4)CN3)nc2c1	none
CCn1c2ccccc2c2cc(CNCc3ccc(OC)cc3OC)ccc21	MPTP block 73 | Rh123 counter 37
CSc1ccccc1OCc1cc(C(=O)NCCn2nc(C)cc2C)no1	none
CCN(CC)C(=O)C1=C(C)N(CCCOC)C(=O)C(CC(=O)NCc2cccs2)C1 (configuration not stated)	none (no result: proCasp3 act, NR3A LBD binder, proCasp7 act)
CCCCCCNCC(=O)N1CCC(Cc2ccccc2)CC1	MPTP block 86 | Rh123 counter inactive | MPTP abs DR 11 | MPTP counter DR 45
CCCCCCN1C=C/C(=C\C=C(C#N)C#N)c2ccccc21	MPTP block 51 | Rh123 counter inactive | MPTP abs DR 9.3 | MPTP counter DR <2.5
COCCCNCCOCCOc1ccc(Cl)cc1C(C)(C)C	MPTP block 61 | Rh123 counter inactive | MPTP abs DR 4.3 | MPTP counter DR inactive
CCN1CCCC1CNC(=O)c1cc2c(-c3ccc(Cl)cc3)nn(C)c2s1 (configuration not stated)	MPTP block 83 | Rh123 counter inactive | MPTP abs DR 11 | MPTP counter DR inactive
CCN(CC)c1ccc(/C=N/NC(=O)c2cccc(S(=O)(=O)Nc3ccccc3OC)c2)cc1	none
CC(=O)c1c(C)[nH]c(C(=O)OCc2ccc(F)cc2Cl)c1C	MPTP block 78 | Rh123 counter 69
CCC(C)NC(=O)c1ccc2nc(Cc3ccc(OC)cc3)oc2c1 (configuration not stated)	none
COc1ccc(NC(=O)C(c2ccc(OC)cc2)N(Cc2ccco2)C(=O)CC2NC(=O)NC2=O)cc1 (configuration not stated)	none
O=C(CC1NCCc2ccccc21)Nc1ccc(Cl)cc1 (configuration not stated)	MPTP block 61.1 | Rh123 counter inactive | MPTP abs DR 9.11 | MPTP counter DR inactive
O=C(Nc1ccc(C(F)(F)F)cc1)c1cc(-c2cccnc2)nc2ccc(Br)cc12	MPTP block 78, NR3A LBD binder 34 | Rh123 counter inactive | MPTP abs DR 13 | MPTP counter DR 7.1
CCOc1ccc(CC(=O)NNC(=O)/C=C/C(=O)O)cc1	none
CCN(CC)S(=O)(=O)c1ccc2c(c1)c(=O)c(C(=O)NCCCN(C)c1ccccc1)cn2C	none
CCOc1cc(NC(=O)c2cnccn2)c(OCC)cc1NC(=O)c1cccc(F)c1	none (no result: MPTP block, aDG glyco up, NR3A LBD binder)

Source: PubChem
